Measurements published in ChEMBL document CHEMBL2311392, “Differential interactions of rifabutin with human and bacterial membranes: implication for its therapeutic and toxic effects” (J Med Chem, 2013).

Key:
Lipid bilayer [1] = experiment: Binding affinity to DPH-PA probe-labeled DMPG liposomes assessed as main phase transition temperature at 30 uM by steady-state fluorescence anisotrope (reference value: 23.9 +/- 0.3 degC); conditions: Microsome
Lipid bilayer [2] = experiment: Binding affinity to DPH probe-labeled DMPG liposomes assessed as main phase transition temperature at 30 uM by steady-state fluorescence anisotrope (reference value: 24.1 +/- 0.5 degC)
Lipid bilayer [3] = experiment: Binding affinity to DPH-PA probe-labeled DMPC liposomes assessed as main phase transition temperature at 30 uM by steady-state fluorescence anisotrope (reference value: 24.6 +/- 0.3 degC); conditions: Microsome
Lipid bilayer [4] = experiment: Binding affinity to DPH probe-labeled DMPC liposomes assessed as main phase transition temperature at 30 uM by steady-state fluorescence anisotrope (reference value: 24.4 +/- 0.2 degC)
Lipid bilayer [5] = experiment: Binding affinity to DPH-PA probe-labeled DMPG liposomes assessed as binding constant by fluorescence quenching assay
Outline: (§1)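 LUVs (100 nm extrusion) of DMPC or DMPG at 500 μM total lipid in HEPES 0.01 M, I = 0.1 M (NaCl), pH 7.4, labelled with DPH or DPH-PA (probe:lipid 1:300). Drug (0–27 μM) incubated 30 min at 37.0 °C in the dark. Steady-state intensity (ex 357/360, em 427/430 nm) and lifetime read, corrected for quencher absorbance. Membrane drug concentration taken from Kp. Stern–Volmer constants obtained at 37.0 and 42.0 °C.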

Lipid bilayer [6] = experiment: Binding affinity to DPH probe-labeled DMPG liposomes assessed as binding constant by fluorescence quenching assay; outline: as §1
Lipid bilayer [7] = experiment: Binding affinity to DPH-PA probe-labeled DMPC liposomes assessed as binding constant by fluorescence quenching assay; outline: as §1
[8] = Drug localization in DPH-PA probe-labeled DMPG liposomes at 42 +/- 0.1 degC by fluorescence quenching; format: physicochemical; outline: as §1
Lipid bilayer [9] = experiment: Binding affinity to DPH probe-labeled DMPC liposomes assessed as binding constant by fluorescence quenching assay; outline: as §1
[10] = Drug localization in DPH-PA probe-labeled DMPC liposomes at 42 +/- 0.1 degC by fluorescence quenching; format: physicochemical; outline: as §1
[11] = Drug localization in DPH probe-labeled DMPG liposomes at 42 +/- 0.1 degC by fluorescence quenching; format: physicochemical; outline: as §1
[12] = Drug localization in DPH probe-labeled DMPC liposomes at 42 +/- 0.1 degC by fluorescence quenching; format: physicochemical; outline: as §1
[13] = Drug localization in DPH probe-labeled DMPG liposomes at 37 +/- 0.1 degC by fluorescence quenching; format: physicochemical; outline: as §1
[14] = Drug localization in DPH-PA probe-labeled DMPG liposomes at 37 +/- 0.1 degC by fluorescence quenching; format: physicochemical; outline: as §1
[15] = Drug localization in DPH probe-labeled DMPC liposomes at 37 +/- 0.1 degC by fluorescence quenching; format: physicochemical; outline: as §1
[16] = Drug localization in DPH-PA probe-labeled DMPC liposomes at 37 +/- 0.1 degC by fluorescence quenching; format: physicochemical; outline: as §1

- Tm (Lipid bilayer [1]): 24.2 °C
- Tm (Lipid bilayer [2]): 24.4 °C
- Tm (Lipid bilayer [3]): 24.5 °C
- Tm (Lipid bilayer [4]): 24.5 °C
- Kq (Lipid bilayer [5]): 2.6e+10 M⁻¹ s⁻¹
- Kq (Lipid bilayer [6]): 1.9e+10 M⁻¹ s⁻¹
- Kq (Lipid bilayer [7]): 2.9e+10 M⁻¹ s⁻¹
- KSV [8]: 121 M⁻¹
- Kq (Lipid bilayer [9]): 2.7e+10 M⁻¹ s⁻¹
- KSV [10]: 76 M⁻¹
- KSV [11]: 132 M⁻¹
- KSV [12]: 156 M⁻¹
- KSV [13]: 167 M⁻¹
- KSV [14]: 181 M⁻¹
- KSV [15]: 216 M⁻¹
- KSV [16]: 165 M⁻¹
Compound: CO[C@H]1/C=C/O[C@@]2(C)Oc3c(C)c(O)c4c(c3C2=O)C2=NC3(CCN(CC(C)C)CC3)NC2=C(NC(=O)/C(C)=C\C=C\[C@H](C)[C@H](O)[C@@H](C)[C@@H](O)[C@@H](C)[C@H](OC(C)=O)[C@@H]1C)C4=O [RIFABUTIN]
